The test system of one data set is Cryptosporidium parvum. Nature of the data set: Antiparasitic activity against Nanoluciferase-tagged Cryptosporidium parvum infected in human HCT-8 cells assessed as inhibition of parasite growth incubated for 48 hrs by NanoGlo luciferase reagent based assay. The data set is classed as functional, organism-based. The settings on record: HCT-8, 48 h. Summed up: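 HCT-8 cells grown 48 h to 50–75% confluence; calf-propagated oocysts activated 15 min in 10% bleach at room temperature, DPBS-washed, 5 × 10^3 per well in RPMI-1640 with 10% heat-inactivated FBS and penicillin-streptomycin plus graded compound, 48 h at 37 °C, 5% CO2. Lysed monolayers read with Nano-Glo; growth relative to infected untreated wells, no-parasite background; variable-slope sigmoidal EC50.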

Data set [1] is described as follows: Cytotoxicity against human HepG2 cells incubated for 48 hrs by MTS based assay. Format: toxicity, cell-based.
Data set [2] is described as follows: Selectivity index, ratio of EC50 for cytotoxicity against human HepG2 cells to EC50 for antimalarial activity against asynchronous Plasmodium falciparum Dd2 infected in human A+ erythrocytes. The settings on record: read-out: Ratio EC50. The data set is classed as toxicity, cell-based. The method, boiled down: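 SI is HepG2 EC50 over P. falciparum Dd2 EC50. Asynchronous-stage parasites were assayed by SYBR Green I fluorescence with chloroquine-treated and untreated controls, and EC50 came from dose–response fits. HepG2 cytotoxicity used an MTS absorbance assay in triplicate up to 25 μM, with a 5% Triton X-100 zero-viability control and a no-treatment control.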

The next data set deals with Plasmodium falciparum. Nature of the data set: Antimalarial activity against asynchronous Plasmodium falciparum Dd2 infected in human A+ erythrocytes incubated for 72 hrs by SYBR Green I dye based assay. Format: functional, organism-based. The note with it: Dd2, Erythrocyte.
For another data set, the system named is Mycoplasma genitalium. Nature of the data set: Antibacterial activity against Mycoplasma genitalium G37 assessed as bacterial growth inhibition incubated for 6 to 7 days by microbroth dilution assay. Format: functional, organism-based. The note with it: Mycoplasmoides genitalium. The method, boiled down: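 M. genitalium G37 from frozen stock grown 2 days in SP-4 broth at 37 °C, 5% CO2, to log phase; 0.45 μm-filtered, diluted 1:200 in SP-4 with 7.5% FBS, ~10^4 CFU per well with 2-fold serial compound dilutions in triplicate.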
Background: Broth dilution looks for growth in wells or tubes with falling amounts of substance.

Another data set concerns Trichomonas vaginalis. Nature of the data set: Antiparasitic activity against Trichomonas vaginalis Donne PRA-98 incubated for 17 hrs by glutaraldehyde/propidium iodide/acridine orange staining based high-content imaging analysis. The settings on record: Donne PRA-98, 17 h. The data set is classed as functional, organism-based.
Data set [3] can be described thus: Selectivity index, ratio of EC50 for cytotoxicity against human HepG2 cells to EC50 for antiparasitic activity against Nanoluciferase-tagged Cryptosporidium parvum infected in human HCT-8 cells assessed as inhibition of parasite growth. The data set is classed as toxicity, cell-based. The note with it: read-out: Ratio EC50. Summed up: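 For the parasite, 5 × 10^3 bleach-activated Nanoluciferase-tagged oocysts per well infected HCT-8 monolayers at 50–75% confluence in RPMI-1640 with 10% FBS. They were incubated 48 h at 37 °C, 5% CO2, then lysed for luminescence. Growth was expressed as percent of infected untreated wells and fitted by variable-slope sigmoidal dose–response.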

Data set [4] can be described thus: Selectivity index, ratio of EC50 for cytotoxicity against human HepG2 cells to EC50 for antibacterial activity against Mycoplasma genitalium G37. Format: cell-based. The note with it: read-out: Ratio EC50. Summed up:
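SI is HepG2 EC50 over M. genitalium G37 EC50. G37 (~10^4 CFU/well) was grown in SP-4 broth with 7.5% FBS against 2-fold serial dilutions in triplicate for 6–7 days at 37 °C, 5% CO2. Genomes were quantified by 16S rRNA qPCR against untreated wells. HepG2 cytotoxicity used an MTS assay in triplicate, maximum 25 μM, with Triton X-100-lysed and untreated controls.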

The nature of data set [5]: Selectivity index, ratio of EC50 for cytotoxicity against human HepG2 cells to EC50 for antiparasitic activity against Trichomonas vaginalis Donne PRA-98. The data set is classed as toxicity, cell-based. The settings on record: read-out: Ratio EC50. The method, boiled down: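 Trichomonads (4 × 10^4 per well) under microaerophilic conditions were treated with compound at no more than 0.5% DMSO for 17 h. Cells were then fixed with glutaraldehyde, propidium iodide and acridine orange, shaken, incubated 3 h at 37 °C, and counted by high-content imaging.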

Turning to `CCOc1ccc2cc(-c3nn(CC4CCN(C)CC4)c4ncnc(N)c34)ccc2c1`, in the data set with Cryptosporidium parvum, the EC50 was 1.1 µM.
Turning to `Cc1cc(O)c2c(c1)[C@@H]([C@H]1c3cc(C)cc(O)c3C(=O)c3c(O)cc(O)cc31)c1cc(O)cc(O)c1C2=O`, a half-maximal effect in [1] (EC50 at 48 h) was put at 13.8 µM. Moreover, the selectivity ratio in data set [2] worked out at 8.6. Further, the EC50 with Plasmodium falciparum is 1.65 µM; with Cryptosporidium parvum, > 7.2 µM; in the data set on Mycoplasma genitalium it was > 10 µM; in the data set with Trichomonas vaginalis, > 10 µM.
On to `COC(=O)[C@]1([C@@H]2CCC(=O)O2)CC(=O)c2c(cc3c(c2O)[C@@H]2C=C[C@@]4(C3)C(=O)c3cc(C)cc(O)c3C(=O)[C@]4(O)C2=O)O1`, for which the EC50 at 48 h in [1] was > 25 µM. The concentration giving a half-maximal response (EC50) with Plasmodium falciparum was > 5 µM; with Cryptosporidium parvum it was > 6 µM; in the data set with Mycoplasma genitalium, > 10 µM; in the data set on Trichomonas vaginalis it was > 10 µM.
In the case of `COC(=O)[C@@]12Oc3cc4c(c(O)c3C(=O)C1=C(O)CC[C@@H]2O)[C@@H]1C=C[C@@]2(C4)C(=O)c3cc(C)cc(O)c3C(=O)[C@]2(O)C1=O`, the half-maximal effective concentration (EC50) at 48 h in data set [1] is > 25 µM. Moreover, the EC50 in the data set on Plasmodium falciparum was > 5 µM; in the data set on Cryptosporidium parvum, > 10 µM; with Mycoplasma genitalium it was > 10 µM; in the data set with Trichomonas vaginalis, > 10 µM.
Turning to `COC(=O)[C@]1([C@@H](O)CCC(=O)O)CC(=O)c2c(cc3c(c2O)[C@@H]2C=C[C@@]4(C3)C(=O)c3cc(C)cc(O)c3C(O)=C4C2=O)O1`, the EC50 at 48 h in [1] is > 25 µM. The concentration for a half-maximal effect (EC50) with Plasmodium falciparum was > 5 µM; with Cryptosporidium parvum, > 10 µM; with Mycoplasma genitalium, > 10 µM; in the data set with Trichomonas vaginalis, > 10 µM.
With `COC(=O)[C@]1([C@@H]2CCC(=O)O2)CC(=O)c2c(O)cc(C)cc2O1`, in data set [1], the EC50 at 48 h was > 25 µM. Besides, the EC50 in the data set on Plasmodium falciparum is > 5 µM; in the data set with Cryptosporidium parvum, > 40 µM; in the data set on Mycoplasma genitalium it was > 10 µM; in the data set with Trichomonas vaginalis, > 10 µM.
`COC(=O)[C@]1([C@@H](O)CCC(=O)O)CC(=O)c2c(cc3c(c2O)[C@@H]2C=C[C@@]4(C3)C(=O)c3cc(C)cc(O)c3C(=O)[C@]4(O)C2=O)O1`: in [1], the EC50 at 48 h was > 25 µM. Also, the concentration giving a half-maximal response (EC50) in the data set with Plasmodium falciparum is > 5 µM; in the data set with Cryptosporidium parvum it was > 10 µM; in the data set on Mycoplasma genitalium, > 10 µM; with Trichomonas vaginalis it was > 10 µM.
On to `COC(=O)[C@@]12Oc3cc4c(c(O)c3C(=O)[C@]1(O)C(=O)CC[C@@H]2O)[C@@H]1C=C[C@@]2(C4)C(=O)c3cc(C)cc(O)c3C(=O)[C@]2(O)C1=O`, for which the EC50 at 48 h in data set [1] was > 25 µM. In addition, the EC50 was > 5 µM in the data set with Plasmodium falciparum, > 10 µM in the data set on Cryptosporidium parvum, > 10 µM with Mycoplasma genitalium and > 10 µM in the data set with Trichomonas vaginalis.
As for `COC(=O)[C@]12Oc3c(c(O)cc4c3[C@@H]3C=C[C@@]5(C4)C(=O)c4cc(C)cc(O)c4C(=O)[C@]5(O)C3=O)C(=O)C1=C(O)CC[C@@H]2O`, in [1], the EC50 at 48 h is > 25 µM. Moreover, the concentration for a half-maximal effect (EC50) in the data set on Plasmodium falciparum is > 5 µM; with Cryptosporidium parvum it was > 10 µM; with Mycoplasma genitalium, > 10 µM; in the data set on Trichomonas vaginalis, > 10 µM.
In turn, `Cc1cc(O)c2c(c1)[C@@H]([C@@H]1c3cc(C)cc(O)c3C(=O)c3c(O)cc(O)cc31)c1cc(O)cc(O)c1C2=O` (relative stereo) returned an EC50 at 48 h in [1] of 10.2 µM. Besides, the selectivity ratio in data set [2] was found to be 9.1. In addition, the 50% effective concentration (EC50) in the data set on Plasmodium falciparum was 1.12 µM; in the data set with Cryptosporidium parvum, > 2.4 µM; in the data set with Mycoplasma genitalium it was > 10 µM; with Trichomonas vaginalis, > 10 µM.
`CC[C@H]1OC(=O)[C@H](C)[C@@H](O[C@H]2C[C@@](C)(OC)[C@@H](O)[C@H](C)O2)[C@H](C)[C@@H](O[C@@H]2O[C@H](C)C[C@H](N(C)C)[C@H]2O)[C@](C)(O)C[C@@H](C)CN(C)[C@H](C)[C@@H](O)[C@]1(C)O` [AZITHROMYCIN]: the half-maximal effective concentration (EC50) in the data set on Mycoplasma genitalium is 0.0005 µM.
For the molecule `Cc1ncc([N+](=O)[O-])n1CCO` [METRONIDAZOLE], in the data set on Trichomonas vaginalis, a half-maximal response (EC50) required 3.5 µM.
Take `COC(=O)[C@@]12Oc3cc4c(c(O)c3C(=O)C1=C(O)CC[C@@H]2O)[C@@H]1C=C[C@@]2(C4)C(=O)c3cc(C)cc(O)c3C(O)=C2C1=O` [XANTHOQUINODIN A1]: the 50% effective concentration (EC50) at 48 h in data set [1] is > 25 µM. Also, the selectivity ratio was > 86 in data set [2], > 4.8 in [3], > 62.5 in data set [4] and > 6.4 in data set [5]. Moreover, the 50% effective concentration (EC50) in the data set on Plasmodium falciparum was 0.29 µM; in the data set on Cryptosporidium parvum, 5.2 µM; with Mycoplasma genitalium, 0.13 µM; with Trichomonas vaginalis, 3.9 µM.
Consider `COC(=O)[C@]12Oc3cc4c(c(O)c3C(=O)C1=C(O)CC[C@@H]2O)[C@@H]1C=C[C@@]2(C4)C(=O)c3cc(C)cc(O)c3C(O)=C2C1=O` [XANTHOQUINODIN A2], for which, in data set [1], the concentration for a half-maximal effect (EC50) at 48 h was > 25 µM. Moreover, the selectivity ratio in data set [2] was > 50; in data set [3], > 7.1; in data set [4], > 125; in data set [5], > 3.7. Also, the EC50 in the data set on Plasmodium falciparum worked out at 0.5 µM; in the data set with Cryptosporidium parvum it was 3.5 µM; with Mycoplasma genitalium, 0.12 µM; in the data set on Trichomonas vaginalis it was 6.8 µM.
Regarding `COC(=O)[C@]1([C@@H]2CCC(=O)O2)CC(=O)c2c(cc3c(c2O)[C@@H]2C=C[C@@]4(C3)C(=O)c3cc(C)cc(O)c3C(O)=C4C2=O)O1` [XANTHOQUINODIN A3], in data set [1], the EC50 at 48 h is > 25 µM. For the same molecule, the figures for the EC50 in the data set on Plasmodium falciparum and with Trichomonas vaginalis were > 5 µM and > 10 µM, respectively.

By EC50 is commonly meant the concentration at which the effect is half-maximal.

The values above are taken from ChEMBL document CHEMBL5321249, “Appraisal of Fungus-Derived Xanthoquinodins as Broad-Spectrum Anti-Infectives Targeting Phylogenetically Diverse Human Pathogens” (J Nat Prod, 2023).
